Experimental findings from PubChem BioAssay are described below.

Calls of active or inactive are those of the source.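 Rule for the calls, unless noted: active = mean duplicate potentiation above the buffer control mean plus 5 SD of buffer wells; inactive = the rest.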

Assay [1] can be described thus: nonspecific flux increase, KCNQ1-free cells – parental CHO cells, counter-screen for KCNQ1 potentiator project (AID 493006;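 active = duplicate-averaged activation above buffer control mean plus 5 SD of those controls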;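 for activation: fluorescence ratio of max minus min over baseline after K+ and Tl+ depolarization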). The settings on record: parental CHO-K1 cells, FluxOR thallium flux, at 10 µM; hits give high values. An outline of the steps: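 Material: untransfected host CHO-K1 cells with FluxOR thallium dye. Timing: overnight 37 °C plating, 90 min RT dye, 20 min compound. Detection: kinetic FluxOR fluorescence, 10 s baseline, 110 s after stimulus. Read-out basis: max-minus-min fluorescence over baseline, percent of buffer-to-R-L3 span. Replicates: duplicate wells per compound, percent values averaged.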

In assay [2] the target is Potassium voltage-gated channel subfamily KQT member 1 (Homo sapiens) (UniProt P51787). The experiment in a line: enhancement of KCNQ1 channel thallium flux – FluxOR thallium flux, CHO cells, duplicates, confirmation (AID 493007;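 active = potentiation averaged over duplicate wells exceeding buffer-only control mean by more than 3 SD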;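 for outcome: cells depolarized by a potassium plus thallium sulfate stimulus after compound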). The settings on record: KCNQ1 cell line, FluxOR thallium flux fluorescence, at 10 µM; hits give high values, % of reference activator effect, buffer zero. In a few lines: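 Test system – KCNQ1-expressing CHO cell line · Incubation – FluxOR dye loading 90 min, compound exposure 20 min, room temperature · Detection – FluxOR Tl+ flux fluorescence, 10 s baseline plus 110 s recording · Controls – buffer-only wells as 0% and R-L3 activator as 100%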
Sequence of Potassium voltage-gated channel subfamily KQT member 1 (Homo sapiens) (P51787 whole entry, looked up): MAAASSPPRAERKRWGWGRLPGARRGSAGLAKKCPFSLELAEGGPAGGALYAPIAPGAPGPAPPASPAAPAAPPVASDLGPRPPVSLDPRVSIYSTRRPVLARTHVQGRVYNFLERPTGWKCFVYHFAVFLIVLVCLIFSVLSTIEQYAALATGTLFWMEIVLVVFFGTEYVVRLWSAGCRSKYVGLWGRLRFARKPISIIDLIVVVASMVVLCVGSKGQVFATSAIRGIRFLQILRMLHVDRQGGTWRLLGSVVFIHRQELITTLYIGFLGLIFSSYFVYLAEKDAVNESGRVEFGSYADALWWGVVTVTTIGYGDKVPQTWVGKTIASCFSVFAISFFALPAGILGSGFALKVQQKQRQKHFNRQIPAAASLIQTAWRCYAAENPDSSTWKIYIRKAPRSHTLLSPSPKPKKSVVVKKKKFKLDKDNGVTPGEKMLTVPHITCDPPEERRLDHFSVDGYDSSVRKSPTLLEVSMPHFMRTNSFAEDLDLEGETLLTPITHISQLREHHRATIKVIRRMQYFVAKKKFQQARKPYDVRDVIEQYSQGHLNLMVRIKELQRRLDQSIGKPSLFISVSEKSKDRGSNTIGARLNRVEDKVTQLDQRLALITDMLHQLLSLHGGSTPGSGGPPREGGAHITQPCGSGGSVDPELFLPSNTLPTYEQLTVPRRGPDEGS

In assay [3] the target is Potassium voltage-gated channel subfamily KQT member 2 (Rattus norvegicus) (UniProt O88943). The assay can be described thus: KCNQ2 thallium flux enhancement – KCNQ2-CHO-K1 cells, selectivity assay for KCNQ1 potentiator project (AID 493009).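 Note: assay conditions were tuned for KCNQ1 rather than KCNQ2 modulators; signal is max minus min fluorescence divided by baseline after thallium stimulus.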 The settings on record: FluxOR thallium flux fluorescence, at 10 µM; hits give high values, scaled: buffer 0, activator control 100.
Sequence of Potassium voltage-gated channel subfamily KQT member 2 (Rattus norvegicus) (O88943 whole entry, looked up): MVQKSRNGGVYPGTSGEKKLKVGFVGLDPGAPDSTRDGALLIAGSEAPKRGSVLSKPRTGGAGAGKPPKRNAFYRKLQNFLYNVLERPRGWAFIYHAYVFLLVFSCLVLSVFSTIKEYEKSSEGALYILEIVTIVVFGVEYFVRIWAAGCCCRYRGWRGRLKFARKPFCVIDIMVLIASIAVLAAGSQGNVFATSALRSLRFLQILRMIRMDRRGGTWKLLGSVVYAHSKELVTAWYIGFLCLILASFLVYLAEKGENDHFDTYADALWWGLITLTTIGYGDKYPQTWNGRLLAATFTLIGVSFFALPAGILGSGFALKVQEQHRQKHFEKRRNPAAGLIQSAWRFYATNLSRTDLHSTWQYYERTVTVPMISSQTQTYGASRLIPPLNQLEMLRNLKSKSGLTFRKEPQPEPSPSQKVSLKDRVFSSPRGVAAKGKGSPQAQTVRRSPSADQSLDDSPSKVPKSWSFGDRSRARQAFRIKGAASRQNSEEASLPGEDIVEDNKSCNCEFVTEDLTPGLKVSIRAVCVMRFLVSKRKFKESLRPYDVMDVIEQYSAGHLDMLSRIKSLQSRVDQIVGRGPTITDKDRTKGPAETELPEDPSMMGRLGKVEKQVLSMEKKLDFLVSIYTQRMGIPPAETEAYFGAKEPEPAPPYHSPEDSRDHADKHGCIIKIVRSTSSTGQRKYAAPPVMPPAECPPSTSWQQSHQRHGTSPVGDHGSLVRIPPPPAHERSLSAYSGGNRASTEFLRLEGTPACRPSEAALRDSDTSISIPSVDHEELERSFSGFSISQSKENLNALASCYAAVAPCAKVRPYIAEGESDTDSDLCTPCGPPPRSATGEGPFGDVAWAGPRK
The target of assay [4] is Potassium voltage-gated channel subfamily KQT member 1 (Homo sapiens) (UniProt P51787). The assay can be described thus: KCNQ1 activators by electrophysiology – IonWorks patch clamp, KCNQ1-CHO cells, orthogonal assay for KCNQ1 potentiator project, confirmation (AID 493184;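 active = current rise at least 3 SD above the untreated control mean in each of two repeat wells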;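 for current potentiation: percent change of the same well's current before compound addition so 0% = no change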). The settings on record: automated patch clamp current, at 10 µM; hits give high values. In a few lines:
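Read-out: Percent current increase versus pre-compound level | Assay system: CHO cells carrying KCNQ1 | Measured by: Automated perforated-patch electrophysiology | Medium: External bath solution at pH 7.4 | Dosing: One dose, 10 µM final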

For `O=C(NC(=S)Nc1ccccc1N1CCOCC1)c1cccc([N+](=O)[O-])c1`, the outcome in assay [1], in assay [2], in assay [3] and in assay [4] was inactive.

In the case of `CCOc1ccccc1C1c2[nH]c3ccccc3c2C[C@H]2C(=O)N(C3CC3)CC(=O)N12` (stereo not given in full), the outcome in assay [1], in assay [2] and in assay [3] was inactive. Further, in assay [4], the current potentiation is 22.3% (active).

As to `CCN(C(=S)NC(=O)c1ccccc1Br)C1CCCCC1`, the activation in assay [1] is 358% (active). For the same molecule, the potentiation in assay [2] was 124% (active); in assay [3], 370% (active). The result in assay [4] was inactive.

In the case of `S=c1[nH]cnc2scc(-c3ccccc3)c12`, the activation in assay [1] was 192% (active). The results for the potentiation in assay [2] and in assay [3] were 52% (active) and 205% (active), respectively. The outcome in assay [4] was inactive.

Turning to `CCOC(=O)c1cccc(NC(=O)CCc2ccccc2)c1`, the result in assay [1], in assay [2], in assay [3] and in assay [4] was inactive.

Take `Cc1cc(NC(=O)CSc2nc(C3CC3)nc3sc(C)c(C)c23)no1`: the activation in assay [1] is 148% (active). Besides, the potentiation in assay [2] was 38% (active); in assay [3], 172% (active). Further, the outcome in assay [4] was inactive.

With `CCCNC(=O)C(=O)N/N=C/c1cccs1`, the outcome in assay [1], in assay [3] and in assay [4] was inactive. Moreover, the potentiation in assay [2] was 24.5% (active).

As to `COc1cc(CN(C)CC2CCCN(CCc3cccc(C(F)(F)F)c3)C2)ccc1O` (stereo not given), the result in assay [1], in assay [3] and in assay [4] was inactive. In addition, in assay [2], the potentiation is 43% (active).

In the case of `Cc1ccc(NC(=O)CCS(=O)(=O)c2cccc3nonc23)c(Br)c1`, the result in assay [1], in assay [2], in assay [3] and in assay [4] was inactive.

Turning to `CCCc1nc(SCC(=O)Nc2cc(Cl)ccc2OC)c2c(=O)n(C)c(=O)n(C)c2n1`, the result in assay [1], in assay [2], in assay [3] and in assay [4] was inactive.

In the case of `N=c1ccn(CC(=O)c2ccc(-c3ccccc3)cc2)cc1`, the result in assay [1], in assay [2], in assay [3] and in assay [4] was inactive.

On to `CC(=O)N1N=C(c2ccccc2OC(=O)/C=C/c2ccccc2)CC1c1ccccc1` (stereo not given), for which the outcome in assay [1], in assay [2], in assay [3] and in assay [4] was inactive.

Regarding `CCOC(=O)/C(=C\c1cccnc1)C(=O)c1cc(C(C)=O)c(Nc2ccccc2)s1`, the result in assay [1], in assay [2], in assay [3] and in assay [4] was inactive.

Regarding `COc1ccc(C(=O)CSc2nnc(NC(=O)C3CC(=O)N(c4cccc(OC)c4)C3)s2)cc1` (stereo not given), the result in assay [1], in assay [2], in assay [3] and in assay [4] was inactive.

`Cc1ccc(S(=O)(=O)Nc2cc(C(F)(F)F)ccc2N2CCOCC2)c(C)c1`: the result in assay [1], in assay [2], in assay [3] and in assay [4] was inactive.

Consider `Cc1ccccc1CC(=O)NC1CCN(Cc2ccccc2)CC1`, for which the result in assay [1], in assay [2], in assay [3] and in assay [4] was inactive.

In the case of `O=c1c2ccccc2[nH]c(=S)n1CCc1ccccc1`, the activation in assay [1] was 159% (active). Further, the outcome in assay [2], in assay [3] and in assay [4] was inactive.

`CCOC(=O)c1c(C)[nH]c(=S)c(C#N)c1-c1ccc(Cl)cc1`: the activation in assay [1] was 150% (active). For the same molecule, the results for the potentiation in assay [2] and in assay [3] were 34.5% (active) and 170% (active), respectively. Also, the result in assay [4] was inactive.

Take `Cc1cc(C)n(-c2nc(NCCN(C)C)c3c4c(sc3n2)COC(C)(C)C4)n1`: the result in assay [1], in assay [2], in assay [3] and in assay [4] was inactive.

For `CCOC(=O)c1sc2ncnc(NCC(c3cccs3)N(C)C)c2c1C` (stereo not given), the activation in assay [1] is 255% (active). Also, the figures for the potentiation in assay [2] and in assay [3] were 87% (active) and 263% (active), respectively. Also, the outcome in assay [4] was inactive.

As for `CCn1c(SC(C)C(=O)O)nc2sc3c(c2c1=O)CCC3` (stereo not given), the activation in assay [1] is 203% (active). Moreover, the potentiation in assay [2] was 42.5% (active); in assay [3] it was 230% (active). The result in assay [4] was inactive.

Consider `C/C(=N\NC(=O)c1cccc(Br)c1)c1ccccn1`, for which the result in assay [1], in assay [2], in assay [3] and in assay [4] was inactive.

Regarding `Cc1ccc(F)cc1S(=O)(=O)NCc1ccc(N2CCN(C)CC2)cc1`, the result in assay [1], in assay [2], in assay [3] and in assay [4] was inactive.

For the molecule `Cc1cc(NC(=O)CSc2cn(CCNC(=O)c3ccc(F)cc3)c3ccccc23)no1`, the outcome in assay [1], in assay [2], in assay [3] and in assay [4] was inactive.

In the case of `O=c1c2ccc(Cl)cc2[nH]c(=S)n1CCC1=CCCCC1`, the activation in assay [1] was 156% (active). Also, the results for the potentiation in assay [2] and in assay [3] were 48.5% (active) and 166% (active), respectively. In addition, in assay [4], the outcome was inactive.

Regarding `COc1ccccc1OCCc1nnc(N)s1`, the result in assay [1], in assay [2], in assay [3] and in assay [4] was inactive.

As for `COc1cccc2sc(Nc3nnc(-c4cccs4)o3)nc12`, the activation in assay [1] was 396% (active). Moreover, the potentiation in assay [2] is 250% (active); in assay [3] it was 424% (active). The result in assay [4] was inactive.

In the case of `Cc1cc(Cl)c(S(=O)(=O)Nc2ccc3c(c2)OCO3)cc1OCC(N)=O`, the outcome in assay [1], in assay [2], in assay [3] and in assay [4] was inactive.

As to `Cc1ccc(C(=O)COC(=O)COc2ccccc2C)cc1`, the outcome in assay [1], in assay [2], in assay [3] and in assay [4] was inactive.

On to `CCCn1cc(NC(=O)c2cc(-c3ccccc3)on2)cn1`, for which the outcome in assay [1], in assay [3] and in assay [4] was inactive. In addition, the potentiation in assay [2] was 25% (active).
